From ChEMBL document CHEMBL4190236, “New arylpyrazoline-coumarins: Synthesis and anti-inflammatory activity” (Eur J Med Chem, 2017) come the findings set out here.

Calls of active or inactive are those of the source. The rule behind the calls is not given here.

The term inhibition denotes how much of the control response was suppressed. Broadly, the inhibition in vivo is the percentage by which the read-out fell short of the control. As usually defined, the IC50 is the concentration that gives 50% inhibition.

Series [1] concerns the target Transcription factor p65 (Mus musculus) (UniProt Q04207). Put plainly: Inhibition of LPS-induced NFkB activation in mouse RAW264.7 cells assessed as reduction in nuclear translocation of p65 at 20 uM preincubated for 1 hr followed by LPS stimulation measured after 3 hrs by Western blot method. In kind it is cell-based.
Series [2] concerns Rattus norvegicus. In words: Anti-inflammatory activity in Sprague-Dawley rat assessed as inhibition of carrageenan-induced paw edema at 10 mg/kg, po administered 30 mins prior to carrageenan challenge measured after 3 hrs relative to control. In kind it is functional. An outline of the steps: (§1)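 Male rats given test agent or diclofenac orally at 10 mg/kg, suspended in 0.5% Na CMC, 30 min before 0.1 mL of 1% (w/v) carrageenan injected into right hind paw. Vehicle control received 0.5% sodium CMC. Paw thickness measured at 1, 3 and 5 h. % inhibition calculated from paw oedema of treated versus control group. Table gives n = 5.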

The subject of series [3] is Rattus norvegicus. In words: Anti-inflammatory activity in Sprague-Dawley rat assessed as inhibition of carrageenan-induced paw edema at 10 mg/kg, po administered 30 mins prior to carrageenan challenge measured after 5 hrs relative to control. In kind it is functional. An outline of the steps: as §1
Series [4] relates to Rattus norvegicus. In words: Anti-inflammatory activity in Sprague-Dawley rat assessed as inhibition of carrageenan-induced paw edema at 10 mg/kg, po administered 30 mins prior to carrageenan challenge measured after 1 hr relative to control. In kind it is functional. In outline: as §1
Series [5] concerns RAW264.7. In words: Anti-inflammatory activity in mouse RAW264.7 cells assessed as inhibition of LPS-induced TNFalpha release at 10 uM preincubated for 1 hr followed by LPS stimulation measured after 24 hrs by ELISA relative to control. The format is functional. In outline: (§2)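 RAW264.7 cells (DMEM, 10% FBS, 37 °C, 5% CO2) plated at 7 × 10^4 cells/well and grown 24 h, then serum-starved 2.5 h. Exposed to 10 µM compound for 1 h, then LPS 1 µg/mL for 24 h. TNF-α or IL-6 in the medium quantified by mouse ELISA. Cytokine amount normalized to protein of viable cell pellets. Expressed as % inhibition.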

For series [6], the system named is RAW264.7. In words: Anti-inflammatory activity in mouse RAW264.7 cells assessed as inhibition of LPS-induced IL-6 release at 10 uM preincubated for 1 hr followed by LPS stimulation measured after 24 hrs by ELISA relative to control. In kind it is functional. In outline:
as §2

Series [7] deals with RAW264.7. In words: Anti-inflammatory activity in mouse RAW264.7 cells assessed as inhibition of LPS-induced nitric oxide production preincubated for 1 hr followed by LPS stimulation measured after 24 hrs by Griess assay. In kind it is functional, cell-based. An outline of the steps:
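Griess nitrite assay. RAW264.7 cells pretreated 1 h with compound, then LPS 1 µg/mL for 24 h. Supernatant mixed 1:1 with Griess reagent, OD read at 540 nm against a NaNO2 standard curve. At least three independent experiments, each in duplicate.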

For series [8], the system named is RAW264.7. In words: Cytotoxicity against mouse RAW264.7 cells assessed reduction in cell viability at 10 to 40 uM by MTT assay. In kind it is cell-based. Conditions: raw264.7, 40 µM.
Series [9] has as its system Rattus norvegicus. In words: Anti-inflammatory activity in po dosed adjuvant-induced Sprague-Dawley rat arthritis model assessed as reduction in bone destruction administered once daily from day 14 to 28 post-immunization measured by H and E staining based histopathological analysis. The format is functional, organism-based. An outline of the steps: (§3)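 Male SD rats (180–200 g), 8 per group. Arthritis induced by one intradermal injection of 0.1 mL CFA (heat-killed M. butyricum in paraffin oil, 10 mg/mL) into the right hind paw. Test agent at 45 or 90 mg/kg, aspirin 50 mg/kg, in 0.5% CMC-Na, given intragastrically once daily on days 14–28. Right ankle joints taken at day 28, fixed, EDTA-decalcified, cut at 5 µm and H&E stained.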

Series [10] relates to Rattus norvegicus. In words: Anti-inflammatory activity in po dosed adjuvant-induced Sprague-Dawley rat arthritis model assessed as reduction in synovial hyperplasia administered once daily from day 14 to 28 post-immunization measured by H and E staining based histopathological analysis. In kind it is functional, organism-based. An outline of the steps: as §3
Series [11] concerns RAW264.7. Put plainly: Anti-inflammatory activity in mouse RAW264.7 cells assessed as inhibition of LPS-induced IL-6 release preincubated for 1 hr followed by LPS stimulation measured after 24 hrs by ELISA. In kind it is functional, cell-based. An outline of the steps: (§4)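 Serum-starved (2.5 h) RAW264.7 cells were pretreated 1 h with a range of compound concentrations, then given LPS 1 µg/mL for 24 h. TNF-α or IL-6 in the medium was quantified by mouse ELISA and normalized to protein of viable cell pellets.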

The target of series [12] is Mitogen-activated protein kinase kinase kinase 7 (Mus musculus) (UniProt Q62073). In words: Inhibition of TAK1 in mouse RAW264.7 cells assessed as reduction in LPS-induced MAPK p38 phosphorylation preincubated for 1 hr followed by LPS stimulation measured after 30 mins by Western blot method.
Series [13] shares this target. Put plainly: Inhibition of LPS-induced TAK1 phosphorylation in mouse RAW264.7 cells preincubated for 1 hr followed by LPS stimulation measured after 30 min by Western blot method. (In western blotting, separated proteins are transferred to a membrane and probed.)
Series [14] concerns Rattus norvegicus. Put plainly: Anti-inflammatory activity in po dosed adjuvant-induced Sprague-Dawley rat arthritis model assessed as reduction in inflammatory cell infilteration administered once daily from day 14 to 28 post-immunization measured by H and E staining based histopathological analysis. In kind it is functional, organism-based. In outline:
as §3

In series [15] the test system is RAW264.7. In words: Anti-inflammatory activity in mouse RAW264.7 cells assessed as inhibition of LPS-induced COX2 protein expression preincubated for 1 hr followed by LPS stimulation measured after 24 hrs by Western blot method. The format is functional, cell-based. An outline of the steps:
(§5)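 Cells grown 24 h, serum-starved 2.5 h, pretreated 1 h with compound, then LPS 1 µg/mL for 24 h. Lysed in RIPA on ice, run on 10% SDS-PAGE, transferred to PVDF. Probed overnight at 4 °C with primary antibody for iNOS (130 kDa) or COX-2 (72 kDa), then HRP secondary. β-actin as loading control. At least three independent experiments.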

For series [16], the system named is RAW264.7. Put plainly: Anti-inflammatory activity in mouse RAW264.7 cells assessed as inhibition of LPS-induced TNFalpha release preincubated for 1 hr followed by LPS stimulation measured after 24 hrs by ELISA. The format is functional, cell-based. An outline of the steps:
as §4
A general note: An ELISA detects its analyte on a solid surface through an enzyme-linked reagent.

The target of series [17] is Mitogen-activated protein kinase kinase kinase 7 (Mus musculus) (UniProt Q62073). Put plainly: Inhibition of TAK1 in mouse RAW264.7 cells assessed as inhibition of LPS-induced NFkB activation by measuring reduction in nuclear translocation of p65 at 2.5 to 10 uM preincubated for 1 hr followed by LPS stimulation measured after 3 hrs by DAPI staining based immunofluorescence assay.

For series [18] the target is unchanged. Put plainly: Inhibition of TAK1 in mouse RAW264.7 cells assessed as inhibition of LPS-induced NFkB activation by measuring reduction in nuclear translocation of p65 at 2.5 to 10 uM preincubated for 1 hr followed by LPS stimulation measured after 3 hrs by Western blot method.
Series [19] deals with RAW264.7. Put plainly: Anti-inflammatory activity in mouse RAW264.7 cells assessed as inhibition of LPS-induced iNOS protein expression preincubated for 1 hr followed by LPS stimulation measured after 24 hrs by Western blot method. In kind it is functional, cell-based. In outline:
as §5

Sequence of Mitogen-activated protein kinase kinase kinase 7 (Mus musculus) (Q62073 whole entry, looked up): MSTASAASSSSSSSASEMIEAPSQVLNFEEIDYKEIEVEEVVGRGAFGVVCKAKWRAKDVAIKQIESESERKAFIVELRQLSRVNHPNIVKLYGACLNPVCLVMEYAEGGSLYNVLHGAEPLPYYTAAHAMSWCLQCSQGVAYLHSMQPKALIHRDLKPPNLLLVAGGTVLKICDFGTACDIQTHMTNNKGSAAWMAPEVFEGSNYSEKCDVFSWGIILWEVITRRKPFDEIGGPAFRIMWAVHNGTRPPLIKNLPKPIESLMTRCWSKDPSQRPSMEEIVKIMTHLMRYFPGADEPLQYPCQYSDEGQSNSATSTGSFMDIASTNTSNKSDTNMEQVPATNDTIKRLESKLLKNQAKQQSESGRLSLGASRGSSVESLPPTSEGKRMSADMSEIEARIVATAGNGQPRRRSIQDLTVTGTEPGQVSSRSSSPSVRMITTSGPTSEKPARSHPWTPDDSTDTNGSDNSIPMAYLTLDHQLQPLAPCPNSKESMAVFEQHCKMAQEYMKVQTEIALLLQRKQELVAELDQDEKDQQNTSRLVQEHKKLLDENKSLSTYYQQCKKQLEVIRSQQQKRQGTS
Sequence of Transcription factor p65 (Mus musculus) (Q04207 whole entry): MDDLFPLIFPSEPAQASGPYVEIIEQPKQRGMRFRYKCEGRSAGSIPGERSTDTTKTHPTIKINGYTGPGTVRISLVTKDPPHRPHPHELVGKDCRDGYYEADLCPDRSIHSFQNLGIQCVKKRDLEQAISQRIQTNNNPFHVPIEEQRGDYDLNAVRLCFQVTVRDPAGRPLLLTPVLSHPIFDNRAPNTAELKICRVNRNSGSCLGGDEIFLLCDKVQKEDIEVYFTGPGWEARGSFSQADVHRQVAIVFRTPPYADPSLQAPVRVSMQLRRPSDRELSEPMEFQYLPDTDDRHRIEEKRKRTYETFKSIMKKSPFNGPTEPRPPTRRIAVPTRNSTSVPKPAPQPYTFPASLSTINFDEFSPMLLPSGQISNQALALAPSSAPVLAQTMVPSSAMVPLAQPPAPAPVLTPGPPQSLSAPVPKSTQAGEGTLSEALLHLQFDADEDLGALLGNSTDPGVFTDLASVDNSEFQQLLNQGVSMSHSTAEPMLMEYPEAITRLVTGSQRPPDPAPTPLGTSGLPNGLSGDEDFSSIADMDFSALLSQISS

For the compound `Cc1ccc(S(=O)(=O)/C=C/C#N)cc1`, the inhibition result in series [1] is “Active”.

On to `Cc1ccc(-c2cc(C(F)(F)F)nn2-c2ccc(S(N)(=O)=O)cc2)cc1` [CELECOXIB], for which the inhibition in vivo at 10 mg/kg in [2] is 59%; in series [3] it was 61%; in series [4], 55%.

For `C=CCN(CC=C)CC(=O)N1N=C(c2cc3ccccc3oc2=O)CC1c1ccccc1C(F)(F)F` (stereo not drawn), the figures for the inhibition in vivo at 10 mg/kg in [2], in series [3] and in series [4] were 49%, 45% and 28%, respectively. Also, the inhibition result in series [5] and in series [6] was “Active” in each case.

Consider `O=C(CN1CCCCC1)N1N=C(c2cc3ccccc3oc2=O)CC1c1ccc(C(F)(F)F)cc1` (stereo not drawn), for which the inhibition in vivo at 10 mg/kg in [2] was 41%; in series [3], 36%; in series [4] it was 32%. In addition, the inhibition result in series [5] and in [6] was “Active” in each case.

In the case of `O=C(O)Cc1ccccc1Nc1c(Cl)cccc1Cl` [DICLOFENAC], the inhibition in vivo at 10 mg/kg in series [2] amounted to 77%; in series [3], 48%; in series [4], 41%.

For the compound `COc1ccc(-c2coc3cc(OCC(=O)N4N=C(c5cc6ccccc6oc5=O)CC4c4ccc(C(F)(F)F)cc4)ccc3c2=O)cc1` (stereo not drawn), the Activity result in series [7] was “Dose-dependent effect”; in series [8] it was “Non-Toxic”; in series [9], “Dose-dependent effect”; in series [10], “Dose-dependent effect”; in series [14], “Dose-dependent effect”; in series [15] it was “Dose-dependent effect”. Moreover, in [19], the Activity result is “Dose-dependent effect”. The inhibition in vivo at 10 mg/kg is 60% in series [2], 59% in [3] and 49% in [4]. In addition, the inhibition at 10 µM was 40.4% in [5] and 41.2% in series [6]. The IC50 in series [11] is 14.2 µM; in series [16] it was 16.8 µM. Also, the inhibition entry in series [12] and in series [13] was “Dose-dependent effect” each time. The inhibition result in [17] and in series [18] was “Active” in each case.

Turning to `CC(C)NCC(=O)N1N=C(c2cc3ccccc3oc2=O)CC1c1ccccc1C(F)(F)F` (stereo not drawn), the figures for the inhibition in vivo at 10 mg/kg in series [2], in series [3] and in series [4] were 20%, 13% and 17%, respectively.
